Shown is part of a subset that was picked to be rich in hits.
HCT116 PTEN-null = growth suppressors of cells with PTEN tumor suppressor deletion; 1.2% of 140,000 active; HCT116 PTEN-null viability, CellTiter-Glo, 60 h; stronger effect = lower value; AID 827; viability, % at 10 µM;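 active = viability at or below a set limit, 4 SD under the median of all tested compounds, cut at about 3.7% in these data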;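 also: PTEN knockout HCT116 line with beta catenin targeted HCT116 as companion control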
Fibroblast inh = blocks proliferation of human lung fibroblasts; LL 47 human lung fibroblast viability, ATP luminescence; stronger effect = lower value; viability, % at 10 µM; 1.1% of 85,000 active;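 active = viability at or below 50% in the single dose screen; inactive = viability above 50%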;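 also: compound exposure lasted 72 h before the ATP readout; 100% = median luminescence of untreated cell-only wells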
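Material: human LL 47 lung fibroblast cells; quantity: 1,150 cells/well; medium: IMEM plus 15% FBS; doses: 0.1% DMSO in all compound wells; timing: overnight attachment after seeding, then 72 h compound exposure at 37 °C; detection: CellTiter-Glo luminescence; measure: % viability of median cell-only signal; controls: cell-only wells, no compound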
HUVEC prolif 384 = inhibitors of human endothelial cell proliferation | HUVEC proliferation, CellTiter-Glo luminescence, 72 h; stronger effect = lower value | viability, % at 10 µM (by protocol) | 1.1% of 86,000 active | AID 648;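 active = viability at or below 30%; inactive = viability above 30%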;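 also: 100% = median luminescence of DMSO-only cell control wells on each plate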
Pyk2 oligo antag = Pyk2 (human) oligomerization antagonism | 0.83% of 99,000 active | Q14289 | Q293 cells, Pyk2 FERM NanoBiT luminescence; stronger effect = lower value | AID 1347419 | z-score (the deposit names both 25 µM and 10 µM);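 active = Z-score of -3 or lower, scaled per plate to the spread of control and sample wells; inactive = z-score above -3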;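 also: negative z-score means lost luminescence so less FERM oligomerization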
Target sequence (Q14289 whole entry, looked up): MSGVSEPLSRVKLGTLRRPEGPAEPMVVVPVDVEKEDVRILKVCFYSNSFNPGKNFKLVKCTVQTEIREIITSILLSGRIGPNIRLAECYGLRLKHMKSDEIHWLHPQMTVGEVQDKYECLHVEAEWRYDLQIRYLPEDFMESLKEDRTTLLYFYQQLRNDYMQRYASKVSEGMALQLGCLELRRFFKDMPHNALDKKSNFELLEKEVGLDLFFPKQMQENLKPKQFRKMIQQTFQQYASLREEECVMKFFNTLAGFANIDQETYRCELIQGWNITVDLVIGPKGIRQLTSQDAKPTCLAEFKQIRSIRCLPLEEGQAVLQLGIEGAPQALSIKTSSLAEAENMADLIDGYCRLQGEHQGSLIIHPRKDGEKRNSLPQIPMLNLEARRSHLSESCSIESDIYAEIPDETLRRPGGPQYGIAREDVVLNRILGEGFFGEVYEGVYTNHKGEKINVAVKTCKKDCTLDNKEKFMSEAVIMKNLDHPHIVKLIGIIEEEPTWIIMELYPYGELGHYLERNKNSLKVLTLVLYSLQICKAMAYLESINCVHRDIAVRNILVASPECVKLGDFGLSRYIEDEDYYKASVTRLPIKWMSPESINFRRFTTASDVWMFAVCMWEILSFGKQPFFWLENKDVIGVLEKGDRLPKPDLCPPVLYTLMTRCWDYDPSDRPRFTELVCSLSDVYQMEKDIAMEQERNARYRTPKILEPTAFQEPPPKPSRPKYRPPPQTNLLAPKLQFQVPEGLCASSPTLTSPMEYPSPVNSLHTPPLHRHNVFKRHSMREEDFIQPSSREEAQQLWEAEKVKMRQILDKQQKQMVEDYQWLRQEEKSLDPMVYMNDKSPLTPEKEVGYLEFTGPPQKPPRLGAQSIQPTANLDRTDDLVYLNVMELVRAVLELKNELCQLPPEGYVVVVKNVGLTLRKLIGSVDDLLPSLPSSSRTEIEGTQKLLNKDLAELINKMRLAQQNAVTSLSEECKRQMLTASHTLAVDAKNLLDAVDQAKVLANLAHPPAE
bCat KO growth = beta-catenin-lacking colon tumor cell growth suppression; AID 818; viability, % at 10 µM; 1.5% of 140,000 active; HCT116 beta-catenin knockout viability, CellTiter-Glo, 60 h; stronger effect = lower value;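 active = viability at or under a set limit, the compound median less 4 SD, cut at about 6% in these data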;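 also: 0% = Hyamine 1622 control at 20 µM and 100% = untreated cell control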
H69AR growth 86K = blocks growth of human H69AR lung tumor cells | viability, % at 10 µM | 6% of 85,000 active | H69AR lung tumor viability, ATP luminescence, 72 h; stronger effect = lower value | AID 598;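 active = viability at or below 40%; inactive = viability above 40%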;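 also: multidrug resistant small cell line overexpressing MRP-1 efflux transporter; 100% = mean luminescence of untreated control wells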
Active calls of the source: *; x = no result shown.

SMILES	HCT116 PTEN-null	Fibroblast inh	HUVEC prolif 384	Pyk2 oligo antag	bCat KO growth	H69AR growth 86K
CC1(C)CC(=O)c2c(-c3cccs3)n[nH]c2C1	104.7	100.3	98.1	-0.58	105.2	85.9
CSCCOC(=O)c1[nH]c2c(c1C)C(=O)CC(c1ccco1)C2 (stereo not drawn)	13.0	55.0	50.0	x	10.3	36.6*
Cc1c(NC(=O)c2ccc3c4c(cccc24)CC3)c(=O)n(-c2ccccc2)n1C	93.1	102.0	102.2	0.7	92.5	97.1
CC1=C(C)CS(=O)N(S(=O)(=O)c2ccc(Cl)cc2)C1 (stereo not drawn)	97.1	47.2*	58.6	-0.58	95.2	104.4
Cc1[nH]c(=O)[nH]c(=O)c1NS(=O)(=O)c1ccccc1	107.1	x	x	x	99.9	x
CCOCC(=O)Nc1c(C(=O)Nc2ccc(OC)cc2OC)oc2ccccc12	80.3	81.3	68.9	0.7	82.1	41.4
N#CC1=C(N)C(C#N)(C#N)C(c2cccnc2)C2CN(C(=O)OCc3ccccc3)CC=C12 (stereo not drawn)	69.4	72.4	52.9	-0.64	61.4	11.4*
CCSc1nnc(NC(=O)NC(CC)(C(F)(F)F)C(F)(F)F)s1	29.0	62.9	45.4	-2.15	26.0	13.8*
COc1ccc(-c2c(C)nc(N)nc2-c2ccc(OCc3ccc(C)cc3)cc2O)cc1OC	79.0	x	x	x	71.8	x
O=C(Nc1nnc(-c2ccccc2)o1)c1nc2ccccc2s1	x	90.4	66.7	x	x	29.1*
Cc1c(-c2nc(N)nc(Nc3ccccc3)n2)oc2ccccc12	48.8	97.3	62.3	-1.81	57.9	14.5*
CC(OC(=O)c1cc(S(=O)(=O)N(C)c2ccccc2)ccc1Cl)C(=O)Nc1ccc2c(c1)OCCO2 (stereo not drawn)	103.5	x	x	x	100.3	x
CC(=O)c1c(C(C)=O)c(C)n(-c2nc(-c3ccc(C)c(C)c3)c(C)s2)c1C	82.1	99.6	112.6	-0.46	81.6	89.3
CCOc1ccccc1OCCCNCc1ccco1	102.0	x	x	x	84.9	x
COc1cc(/C=N/NC(=O)CN2CCCCC2)ccc1OCc1ccc(Br)cc1	92.2	x	x	x	91.2	x
CC(C)(C)OC(=O)C(Cc1ccc(OC(C)(C)C)cc1)NC(=O)CNC(=O)OCc1ccccc1 (stereo not drawn)	79.9	x	x	x	76.3	x
COc1ccc(OC(C)C(=O)N2CCc3ccccc3C2)cc1 (stereo not drawn)	32.5	96.4	73.7	1.03	31.6	25.4*
COc1ccc2c(c1)c(=O)oc1cc(OCC(=O)NC3CC3)ccc12	47.8	75.0	91.1	-0.32	3.8*	35.5*
O=C1CCCC2=C1C(c1ccc(Cl)cc1)C1C(=O)c3ccccc3C1=N2 (stereo not drawn)	50.1	x	x	-2.94	62.4	x
CC(C)Cn1nc(NS(=O)(=O)c2ccccc2)c2cc3ccccc3nc21	89.1	99.2	82.7	-0.3	92.6	101.9
COc1cc(OC)cc(-c2nc3ccccc3c(=O)n2OC(=O)c2ccc(C)c(C)c2)c1	59.3	x	x	x	81.0	x
Cc1c(/C=N/NC(=O)C(NC(=O)c2ccc3c(c2)OCO3)C(C)C)c2ccccc2n1C (stereo not drawn)	80.7	x	x	x	70.3	x
CCN1CCN(c2ncc3c(n2)CC(c2cc(OC)c(OC)c(OC)c2)CC3=O)CC1 (stereo not drawn)	18.3	50.9	51.1	0.85	15.2	17.2*
O=S(=O)(c1cccs1)N1CCc2ccccc21	93.9	102.4	103.5	0.01	84.8	98.3
CCOC(=O)CC(=O)CSc1nc(C)cc(C)c1C#N	100.1	97.8	94.8	-0.4	87.5	88.7
SMILES	HCT116 PTEN-null	Fibroblast inh	HUVEC prolif 384	Pyk2 oligo antag	bCat KO growth	H69AR growth 86K
O=C(Nc1cccc(Cl)c1)Nc1nnc(-c2ccncc2)s1	3.2*	x	x	x	3.8*	x
Cc1ccccc1N1CCN(C2=NC(=O)/C(=C/c3cn[nH]c3-c3ccccc3)S2)CC1	82.4	x	x	x	72.9	x
Cc1nn2c(COc3ccc(NC(=O)c4ccccc4Cl)cc3)nnc2c2ccccc12	29.6	x	x	x	25.1	x
O=C(NC1(C(F)(F)F)Oc2ccccc2O1)N1CCCC1	75.2	81.5	65.4	1.29	69.7	27.9*
COc1ccc(-c2nn(CCC(=O)O)cc2/C=C/C(=O)O)cc1[N+](=O)[O-]	86.5	x	x	x	90.8	x
CCc1nc(SCC(=O)N2CCOCC2)c2c(=O)n(C)c(=O)n(C)c2n1	98.3	101.5	100.3	x	96.2	86.9
CC(C)(C)NC(=O)CSc1ncnc2c1nnn2Cc1ccccc1Cl	3.2*	59.5	88.8	-1.65	4.1*	3.0*
O=C(Nc1ccc2c(c1)CCC2)c1cc(S(=O)(=O)N2CCN(c3ccccc3)CC2)ccc1Cl	91.5	x	x	0.82	94.2	x
CCOc1ccccc1N1CCN(C(=O)C2c3ccccc3Oc3ccccc32)CC1	13.8	68.1	56.1	1.03	14.6	19.3*
Cc1c(C#N)c(NC(=O)c2cccc(Cl)c2)n(Cc2ccccc2)c1C	79.4	x	x	-2.38	88.2	x
CCOc1ccc(-c2nc(N)ncc2Oc2cccc(OC)c2)c(O)c1	43.1	92.3	94.3	-3.24*	48.2	13.7*
CCc1cc2c(=O)n(Cc3ccco3)c(SCc3c(C)noc3C)nc2s1	22.1	48.7*	55.5	-0.49	23.8	13.5*
O=C1N=C(N2CCOCC2)S/C1=C1\C(=O)N(Cc2ccccc2)c2ccccc21	69.7	76.7	55.4	-0.5	80.3	28.9*
O=C(Nc1cnc2ccccc2c1)c1cccnc1	103.1	102.0	105.7	x	100.6	7.7*
COc1ccc(NC(=O)c2c(OC)cccc2OC)c(OC)c1	19.9	98.3	97.2	-4.38*	15.9	84.8
Cc1sc2nc(-c3cccs3)nc(N3CCCN(C)CC3)c2c1C	x	56.2	21.1*	x	x	23.9*
CS(=O)(=O)N(CC(=O)NC1CCCC1)c1cccc(F)c1	79.6	99.9	101.8	0.8	72.9	90.4
O=C(Nc1ccc(Cl)cc1)Nc1nnc(-c2ccncc2)s1	2.1*	x	x	-0.96	4.3*	x
O=C(COC(=O)C1CCN(S(=O)(=O)c2ccccc2)CC1)NC(=O)c1ccc(OC(F)F)cc1	108.0	x	x	x	97.0	x
O=C(CSc1ncnc2c1cnn2CCO)Nc1cccc(C(F)(F)F)c1	91.5	x	x	x	89.5	x
O=c1[nH]c(Nc2nc3ccccc3o2)nc2c1CCCC2	2.8*	5.6*	55.2	-3.26*	3.3*	16.5*
Cc1nn(C)cc1/C=C/C(=O)c1cccs1	67.4	103.3	102.3	0.57	66.5	38.9*
COc1ccccc1/C=C/C1(C(=O)NC2CCCC2)CC(=O)N1c1ccc(F)cc1 (stereo not drawn)	14.8	1.9*	34.8	-0.73	16.6	0.5*
CCOc1ccc2nc(N3CCC(C(=O)N4CCN(c5ncccn5)CC4)CC3)sc2c1	x	98.7	109.8	x	x	38.3*
CC1Cc2ccccc2N1C(=O)CSc1nnc(NC(=O)Cc2cccs2)s1 (stereo not drawn)	89.0	100.2	95.7	x	83.3	90.0
COc1ccccc1OCC(=O)NC1CCCCCC1	100.0	99.2	96.8	1.71	95.0	98.8
C/C(=N\NC(=O)c1nn(C)c(C)c1Br)c1cccc(NC(=O)c2ccoc2C)c1	97.5	x	x	x	100.8	x

High-throughput results deposited in PubChem BioAssay by several laboratories.
